Results as given in ChEMBL document CHEMBL1121423, “2,4-Dihydro-6-phenyl-1H-s-triazolo[4,3-a][1,4]benzoidiazepin-1-ones with antianxiety and antidepressant activity” (1980).

How the values were obtained:
Assay type in all cases: functional
Mus musculus [1] = organism: Mus musculus; test: Effect on the potentiation of yohimbine-induced toxicity (Y) in aggregated mice
Outline: (§1)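 Male albino CF-1 mice, 18-22 g. Compounds were dissolved or suspended in 0.25% aqueous methylcellulose and given intraperitoneally to groups of four or six mice per dose, at multiple dose levels. ED50 was calculated by the Spearman-Karber method.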

Mus musculus [2] = organism: Mus musculus; test: Effect on the antagonism of pentylenetetrazole-induced clonic convulsions (P)
Mus musculus [3] = organism: Mus musculus; test: Effect on the potentiation of gamma-butyrolactone-induced sleep (gamma-B); outline: as §1
Mus musculus [4] = organism: Mus musculus; test: Effect on the antagonism of oxotremorine-induced hypothermia (OX); outline: as §1
Mus musculus [5] = organism: Mus musculus; test: Effect on the antagonism of nicotine-induced tonic-extensor convulsions (TE) in mice; outline: as §1
Mus musculus [6] = organism: Mus musculus; test: Effect of test compound on the potentiation of apomorphine-induced gnawing (AG) in aggregated mice; outline: as §1
Mus musculus [7] = organism: Mus musculus; test: Effect on the antagonism of nicotine-induced death (D); outline: as §1
Mus musculus [8] = organism: Mus musculus; test: Effect on the antagonism of bicuculline-induced tonic-extensor convulsions (B); outline: as §1
Mus musculus [9] = organism: Mus musculus; test: Effect on the prolongation of hypoxic survival time (HS); outline: as §1

SMILES | ED50 (Mus musculus [1]) [mg/kg] | ED50 (Mus musculus [2]) [mg/kg] | ED50 (Mus musculus [3]) [mg/kg] | ED50 (Mus musculus [4]) [mg/kg] | ED50 (Mus musculus [5]; Mus musculus, read-out: ED50) [mg/kg] | ED50 (Mus musculus [6]) [mg/kg] | ED50 (Mus musculus [7]; Mus musculus, read-out: ED50) [mg/kg] | ED50 (Mus musculus [8]; Mus musculus, read-out: ED50) [mg/kg] | ED50 (Mus musculus [9]) [mg/kg] | ED50 (Mus musculus [5]) [mg/kg] | ED50 (Mus musculus [7]) [mg/kg] | ED50 (Mus musculus [8]) [mg/kg]
CN(C)CCCn1nc2n(c1=O)-c1ccc(Cl)cc1C(c1ccccc1)=NC2 | > 50 | 32 | 10 | > 50 | 3.6 | > 50 | 3.6 | 40 | > 50 | – | – | –
CC(CN(C)C)Cn1nc2n(c1=O)-c1ccc(Cl)cc1C(c1ccccc1Cl)=NC2 (stereo not given) | > 50 | – | 2 | > 50 | 1 | > 50 | 1.1 | 7 | 40 | – | – | –
Oc1nnc2n1-c1ccc(Cl)cc1C(c1ccccc1Cl)=NC2 | > 50 | 0.08 | 0.4 | > 50 | 0.025 | > 50 | 0.025 | 1 | > 50 | – | – | –
CN1CCN(CCn2nc3n(c2=O)-c2ccc(Cl)cc2C(c2ccccc2)=NC3)CC1 | > 50 | 8.8 | 5.3 | 14.9 | 8 | > 50 | 8 | 17.7 | 10.5 | – | – | –
CN(C)CCCN1c2ccccc2CCc2ccccc21 [IMIPRAMINE] | 4 | – | 18 | 1 | 7 | 1 | 7 | 21 | > 50 | – | – | –
Cn1nc2n(c1=O)-c1ccc(Cl)cc1C(c1ccccc1)=NC2 | > 50 | 2.5 | – | > 50 | 0.63 | > 50 | 0.63 | 3 | – | 1 | 1.1 | 2
CN(C)Cc1nnc2n1-c1ccc(Cl)cc1C(c1ccccc1)=NC2 [ADINAZOLAM] | – | 0.9 | 1.6 | 5.3 | 0.11 | 5.3 | 0.13 | 0.7 | 5 | – | – | –
CCN(CC)CCCCn1nc2n(c1=O)-c1ccc(Cl)cc1C(c1ccccc1Cl)=NC2 | > 12.5 | 4.4 | 12.5 | 10.5 | 0.8 | > 12.5 | 0.8 | > 12.5 | 7 | – | – | –
CCN(CC)CCn1nc2n(c1=O)-c1ccc(Cl)cc1C(c1ccccc1)=NC2 | > 50 | 4 | 1 | > 50 | 1.3 | > 50 | 1.3 | 10 | > 50 | – | – | –
CN1C(=O)CN=C(c2ccccc2)c2cc(Cl)ccc21 [DIAZEPAM] | > 50 | 0.1 | 0.035 | > 50 | 0.28 | > 50 | 0.28 | 2.6 | 0.2 | – | – | –
CCN(CC)CCn1nc2n(c1=O)-c1ccc(Cl)cc1C(c1ccccc1Cl)=NC2 | > 100 | 0.45 | 0.4 | > 100 | 0.09 | > 100 | 0.1 | 0.7 | 4 | – | – | –
O=c1n(CCCN2CCN(c3ccccc3)CC2)nc2n1-c1ccc(Cl)cc1C(c1ccccc1Cl)=NC2 | > 50 | > 50 | > 50 | > 50 | 40 | > 50 | 40 | > 50 | > 50 | – | – | –
CCN(CC)CCCn1nc2n(c1=O)-c1ccc(Cl)cc1C(c1ccccc1Cl)=NC2 | > 50 | 8.8 | 5.3 | > 25 | 1.1 | > 50 | 1.3 | > 50 | 10 | – | – | –
CN1CCN(CCCn2nc3n(c2=O)-c2ccc(Cl)cc2C(c2ccccc2Cl)=NC3)CC1 | 25 | 3.7 | 3.7 | 25 | 0.4 | > 25 | 0.5 | > 25 | > 30 | – | – | –
Oc1nnc2n1-c1ccc(Cl)cc1C(c1ccccc1)=NC2 | > 50 | 5.6 | 6 | > 50 | 1.4 | > 50 | 1.6 | 40 | > 50 | – | – | –
CN(C)CCn1nc2n(c1=O)-c1ccc(Cl)cc1C(c1ccccc1)=NC2 | > 100 | 3.2 | 5 | > 100 | 0.89 | > 100 | 1.4 | 6 | 30 | – | – | –
CN1CCN(CCn2nc3n(c2=O)-c2ccc(Cl)cc2C(c2ccccc2Cl)=NC3)CC1 | > 25 | 0.3 | 0.2 | 12.5 | – | > 25 | – | 3.1 | 3.1 | – | – | –
CN(C)CCCn1nc2n(c1=O)-c1ccc(Cl)cc1C(c1ccccc1Cl)=NC2 | > 50 | 6.3 | 2.2 | > 50 | 0.9 | 7.4 | 1.1 | 14.9 | > 50 | – | – | –
O=c1n(CCCN2CCN(CCO)CC2)nc2n1-c1ccc(Cl)cc1C(c1ccccc1Cl)=NC2 | > 25 | 6.3 | 2 | > 25 | 0.5 | > 30 | 0.56 | 12.5 | 20 | – | – | –
CNCCCn1nc2n(c1=O)-c1ccc(Cl)cc1C(c1ccccc1Cl)=NC2 | > 50 | 14.9 | 25 | > 50 | 1.4 | > 50 | 1.4 | > 50 | 9 | – | – | –
Cn1nc2n(c1=O)-c1ccc(Cl)cc1C(c1ccccc1Cl)=NC2 | – | 0.14 | – | – | 0.002 | – | 0.002 | – | 2.2 | – | – | –
